# TRPC6 inhibitor: blocks the mouse TRPC6 cation channel | Q61143 | HEK293-TRPC6, membrane potential dye, ACh-evoked depolarization; active compounds read low | B-score at 10 µM | hit rate 1.1% among 310,000;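 active = B-score under library mean minus 3 SD, initial fluorescence not abnormally high, positive integrated signal ratio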;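 note: B-score derived from integrated fluorescence ratio over the kinetic read; more negative B-score means stronger inhibition of depolarization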
# Target sequence (Q61143 whole entry, looked up): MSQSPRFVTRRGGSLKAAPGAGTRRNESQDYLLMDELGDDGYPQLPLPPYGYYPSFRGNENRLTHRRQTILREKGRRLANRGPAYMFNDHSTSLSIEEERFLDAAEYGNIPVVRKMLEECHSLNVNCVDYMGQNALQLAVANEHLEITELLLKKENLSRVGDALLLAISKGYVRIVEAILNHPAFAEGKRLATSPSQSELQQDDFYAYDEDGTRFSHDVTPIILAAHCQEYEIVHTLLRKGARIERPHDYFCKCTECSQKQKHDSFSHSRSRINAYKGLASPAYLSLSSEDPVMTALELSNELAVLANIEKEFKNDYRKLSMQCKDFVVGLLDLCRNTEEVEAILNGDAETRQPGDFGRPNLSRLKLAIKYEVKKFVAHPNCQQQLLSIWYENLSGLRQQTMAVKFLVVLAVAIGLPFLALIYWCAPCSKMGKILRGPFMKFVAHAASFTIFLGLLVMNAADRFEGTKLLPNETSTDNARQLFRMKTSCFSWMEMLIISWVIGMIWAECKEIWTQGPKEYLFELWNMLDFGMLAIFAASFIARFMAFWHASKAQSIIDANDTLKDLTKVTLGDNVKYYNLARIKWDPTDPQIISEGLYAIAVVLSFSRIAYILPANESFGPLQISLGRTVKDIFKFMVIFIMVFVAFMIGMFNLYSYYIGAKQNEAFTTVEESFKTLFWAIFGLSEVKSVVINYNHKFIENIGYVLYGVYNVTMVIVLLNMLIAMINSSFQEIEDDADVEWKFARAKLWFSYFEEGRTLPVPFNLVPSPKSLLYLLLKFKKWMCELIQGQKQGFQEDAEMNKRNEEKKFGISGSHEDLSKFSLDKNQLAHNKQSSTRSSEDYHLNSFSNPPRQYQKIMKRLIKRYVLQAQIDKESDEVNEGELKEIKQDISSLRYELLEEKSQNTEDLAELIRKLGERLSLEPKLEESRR
# TRPC6 activator: mouse TRPC6 channel activation | Q61143 | HEK293-TRPC6 membrane potential dye fluorescence; active compounds read high | B-score at 10 µM | hit rate 0.13% among 310,000;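 active = B-score of the integrated fluorescence ratio above library mean plus 3 SD, and starting fluorescence ratio within library mean plus 5 SD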;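 note: higher score means more depolarization so channel activation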
# TRPC4 potent: allosterically enhances the mouse TRPC4 cation channel | hit rate 0.42% among 310,000 | AID 2227 | HEK293 TRPC4beta/mu-opioid, DAMGO EC20, Fluo-4 Ca2+ flux; active compounds read high | Q9QUQ5 | B-score at 10 µM;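 active = B-score of calcium response area above 5 SD of library B-scores, with initial fluorescence ratio within 5 SD of library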;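 note: B-score of integrated fluorescence ratio over time as area under calcium response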
# Kir21 block: inhibitors of mouse Kir2.1 inward-rectifier potassium channel; B-score at 10 µM; P35561; AID 1672; HEK293-Kir2.1, FluxOR thallium flux fluorescence; active compounds read low; hit rate 0.85% among 310,000;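 active = fluorescence ratio B-score at or below minus 3 SD of library scores, with starting-brightness B-score within 2 SD, cut at about -4.2 in these data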;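 note: channel flux triggered by added potassium and thallium sulfate stimulus; B-score of peak minus minimum fluorescence over baseline after thallium stimulus; more negative B-score means stronger Kir2.1 block with less thallium influx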
# TRPC4 inh: blocks the mouse TRPC4 cation channel; HEK293 TRPC4beta/mu-opioid, DAMGO-evoked Fluo4 calcium flux; active compounds read low; hit rate 0.39% among 300,000; B-score at 10 µM;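 active = B-score over 3 SD under the library average, no early fluorescence shift, positive overall ratio signal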
#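 Material: HEK293 cells with stable TRPC4beta plus mu-opioid receptor expression / Probe or stimulus: DAMGO in two steps, submaximal then maximal / Compound: single concentration per test compound / Technique: kinetic Fluo4 fluorescence imaging of calcium influx / Read-out: per-well B score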
# TRPC4 agonist: TRPC4 (mouse) channel activation; Q9QUQ5; HEK293 TRPC4beta/mu-opioid, Fluo4 calcium fluorescence; active compounds read high; B-score at 10 µM; hit rate 0.49% among 310,000;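 active = B-score above 5 SD of library B-scores, and initial fluorescence ratio not above library mean plus 5 SD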;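 note: positive B-score marks a calcium rise read as TRPC4 activation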
#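 Material: HEK293 stable line with TRPC4beta plus mu-opioid receptor; technique: Fluo4 calcium-sensitive dye fluorescence, kinetic, 1 Hz baseline; timing: Fluo4 dye loading 45 min at room temperature, 110 s recording; controls: assay buffer as low control, maximal DAMGO as high control; read-out: integrated baseline-normalised fluorescence ratio, converted to per-well B score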
# TRPC4 sel inh 2: mouse TRPC4 off-target activity of TRPC6 inhibitors, second screen | inhibition, % at 10 µM | HEK293 TRPC4/MOR, membrane potential dye fluorescence; channel activated by saturating DAMGO dose | hit rate 42% among 920 | shares compounds with TRPC6 inhibitor;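 active = compounds whose fluorescence signal differed from control wells by over 3 SD, either direction, in both duplicate plates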
# TRPC4 spec: tests whether TRPC6 inhibitors also affect mouse TRPC4. shares compounds with TRPC6 inhibitor. HEK293 TRPC4/mu-opioid, membrane potential fluorescence. activity change, negative = inhibition, % at 10 µM. hit rate 61% among 920;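 active = rise or fall in signal beyond 3 SD of buffer-only wells in both replicate plates, either sign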;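 note: integrated kinetic ratio of fluorescence range over baseline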
# HEK293 MPD ctr 2-1: second counter-screen for TRPC6 inhibitors: parental HEK293 cells; shares compounds with TRPC6 inhibitor; parental HEK293 membrane potential dye fluorescence; maximal acetylcholine challenge after compound addition; signal change vs control, % at 10 µM; hit rate 31% among 920; AID 2779;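 active = membrane potential signal moving either way by over 3 SD of the maximum-effect control, in both duplicate plates, meaning non-specific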
# HEK293 MPD ctr-1: checks TRPC6 inhibitor effects in parental HEK293 cells. shares compounds with TRPC6 inhibitor. parental HEK293 membrane potential dye fluorescence. hit rate 60% among 920. membrane potential signal change, % at 10 µM. AID 2780;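 active = membrane potential signal shifting up or down by more than 3 SD of buffer-only wells, on both duplicate plates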
# HEK293 MPD ctr-2: checks TRPC6 modulator effects in parental HEK293 cells; shares compounds with TRPC6 inhibitor; membrane potential dye fluorescence; membrane potential signal change, % at 10 µM; hit rate 51% among 2,400;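 active = membrane potential signal moves up or down beyond 5 SD from buffer-only wells, on both duplicate plates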
# HEK293 MPD ctr 2-2: parental HEK293 nonspecific activity of TRPC6 modulators, second screen | inhibition, % at 10 µM | membrane potential dye fluorescence; after compound, maximal acetylcholine stimulation | hit rate 14% among 2,400 | shares compounds with TRPC6 inhibitor;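 active = membrane potential signal drops by more than 5 SD from the mean control signal, in both duplicate plates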;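 note: plate controls were acetylcholine ECmax control wells for no effect and buffer only wells for full effect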
# TRPC4 ctr mod: selectivity of TRPC6 modulators against mouse TRPC4; percent change from control (negative = decrease, positive = increase), % at 10 µM; HEK293 TRPC4/mu-opioid, membrane potential fluorescence; shares compounds with TRPC6 inhibitor; hit rate 69% among 2,400;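 active = membrane potential signal moved up or down beyond 5 SD of buffer control wells, in both duplicate plates, actives on both sides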;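 note: plate controls were assay buffer wells for no effect and DAMGO maximal-effect wells for full effect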
# TRPC4 ctr inh 2: second selectivity test of TRPC6 modulators against mouse TRPC4; shares compounds with TRPC6 inhibitor; HEK293 TRPC4/mu-opioid, membrane potential dye fluorescence; stimulated with maximal-effect DAMGO; inhibition, % at 10 µM; hit rate 55% among 2,400; AID 488928;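 active = drop in membrane potential signal beyond 5 SD of the control wells in both duplicate plates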;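 note: TRPC4 counter screen for TRPC6 hits run under conditions tuned for TRPC6 not TRPC4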
# TRPC6 inh conf: confirmation of mouse TRPC6 inhibitors. HEK293-TRPC6, membrane potential dye, ACh-evoked depolarization. inhibition, % at 10 µM. hit rate 43% among 3,300. shares compounds with TRPC6 inhibitor. AID 488960;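 active = fluorescence ratio falls more than 5 SD below the full-stimulation control mean, in both duplicate runs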;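 note: integrated fluorescence ratio of peak minus minimum over baseline after agonist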
# TRPC6 act conf: mouse TRPC6 activator confirmation; activation, % at 10 µM; hit rate 11% among 2,800; shares compounds with TRPC6 inhibitor; AID 488961; HEK293-TRPC6 membrane potential dye fluorescence, FDSS;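 active = ratio signal rise beyond 5 SD above unstimulated control wells' mean, seen in both duplicate runs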;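 note: plate controls were buffer EC0 wells for no effect and acetylcholine ECmax response for full effect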
# Numbers without * were called inactive; i = inactive; / = no result given. The list is not random: actives were taken first. Their share in the collection is about 2.9%.
SMILES,TRPC6 inhibitor,TRPC6 activator,TRPC4 potent,Kir21 block,TRPC4 inh,TRPC4 agonist,HEK293 MPD ctr-2,HEK293 MPD ctr 2-2,TRPC4 ctr mod,TRPC4 ctr inh 2,TRPC6 inh conf,TRPC6 act conf,others
CC(=O)Nc1ccc(S(=O)(=O)N2CCN(c3nc(NC4CCCC4)c4ccccc4n3)CC2)cc1,i,i,i,-1.7,i,i,/,/,/,/,/,/,
CN(c1ccccc1)c1ncccn1,i,i,i,0.81,i,i,/,/,/,/,/,/,
Clc1cccc(-c2nc(NCCN3CCOCC3)c3ccccc3n2)c1,i,i,i,0,i,i,/,/,/,/,/,/,
CCOC(=O)c1ccc2ncc(C(=O)OCC)c(Nc3ccc(N4CCOCC4)cc3)c2c1,-9.7*,i,i,0.44,i,i,-186%*,i,-46%*,42%*,i,i,
N#CC(c1ccc(F)cc1)c1ccc(C(=O)c2ccc(F)cc2)cc1 (stereo not drawn),-7.4*,i,i,-1.6,i,i,/,/,/,/,i,i,TRPC4 sel inh 2=i;TRPC4 spec=i;HEK293 MPD ctr 2-1=i;HEK293 MPD ctr-1=i
Cc1cc2nc3ccc(=[N+](C)C)cc-3sc2cc1N,i,i,i,2.2,i,i,/,/,/,/,/,/,
CCOc1ccc(NS(=O)(=O)c2ccc(C(=O)NCC(c3ccco3)N(C)C)cc2)cc1 (stereo not drawn),i,i,i,0.04,i,i,/,/,/,/,/,/,
Cc1ccc(-c2nnc(CSc3nc(C(C)C)nc4sc(C)c(C)c34)o2)cc1,-5.5*,i,i,2.3,i,i,i,i,i,i,i,i,
O=C(CN1CCN(C/C=C/c2ccccc2)CC1)NCc1ccccc1,i,i,i,0.95,i,i,/,/,/,/,/,/,
COc1cccc(C2CC(C(F)(F)F)n3ncc(C(=O)NCC4CCCO4)c3N2)c1 (stereo not drawn),-5.6*,i,i,0,i,i,i,i,i,i,i,i,
Cc1ccc(C(=O)N/C(=C\c2ccccc2)C(=O)NCCN2CCOCC2)cc1,i,i,i,0.01,i,i,/,/,/,/,/,/,
C=CCn1c(SCC(=O)c2cc(C)n(CC3CCCO3)c2C)nnc1-c1ccccc1 (stereo not drawn),i,16*,i,-0.26,i,i,110%*,i,26%*,i,/,82%*,
CCc1ccc(CN(Cc2cccnc2)C(=O)/C=C/c2ccc(OC)cc2)cc1,i,i,i,1.7,i,i,/,/,/,/,/,/,
NS(=O)(=O)c1ccc(CCNC(=O)NC2(C(F)(F)F)Oc3ccccc3O2)cc1,-5.7*,i,i,-1.2,i,i,i,i,i,i,i,i,
COc1ccc(C2=NCCc3cc(OC)c(OC)cc32)cc1,i,i,i,1,i,i,/,/,/,/,/,/,
CN(C)CCCNc1oc(-c2cccc(Cl)c2)nc1C#N,-6.8*,i,i,-0.77,i,i,/,/,/,/,i,i,TRPC4 sel inh 2=i;TRPC4 spec=i;HEK293 MPD ctr 2-1=i;HEK293 MPD ctr-1=i
CCOC(=O)c1cnc2ccc(C(=O)OC)cc2c1Nc1ccc(C(=O)O)cc1,-5.2*,i,i,0.62,i,i,-248%*,i,-37%*,43%*,i,i,
CCOC(=O)c1c(C)n(-c2ccc(OC)cc2)c2ccc(O)c(CN(C)C)c12,-8.8*,i,i,-2,i,i,/,/,/,/,60%*,i,TRPC4 sel inh 2=46%*;TRPC4 spec=-17%*;HEK293 MPD ctr 2-1=i;HEK293 MPD ctr-1=-286%*
OC(C#CCN1CCCC1)(c1ccccc1)c1cccc(F)c1 (stereo not drawn),-5.5*,i,i,-0.88,i,i,i,123%*,14%*,32%*,96%*,/,
CSc1ccc(S(=O)(=O)N2CCN(Cc3ccc4c(c3)OCO4)CC2)cc1,-5*,i,i,-0.22,i,i,i,i,i,i,40%*,i,
CN(C)C(CNC(=O)c1ccc(S(=O)(=O)Nc2ccccc2F)cc1)c1ccccc1 (stereo not drawn),i,i,i,0.97,i,i,/,/,/,/,/,/,
CCNc1nc(CN2CCCCC2)nc2scc(-c3ccccc3)c12,-5.8*,i,i,-3,i,i,i,i,i,39%*,i,i,
Clc1ccc2c(N3CCCC3)ccnc2c1,-9*,i,i,-0.49,-6*,i,/,/,/,/,64%*,i,TRPC4 sel inh 2=76%*;TRPC4 spec=-25%*;HEK293 MPD ctr 2-1=37%*;HEK293 MPD ctr-1=-478%*
CC(C)C(NC(=O)c1ccccc1)C(=O)NCC(c1ccccc1)N(C)C (stereo not drawn),i,i,i,-0.52,i,i,/,/,/,/,/,/,
Cc1cccc(OCC(=O)NCC(=O)N/N=C/c2cc(Br)cc(Br)c2O)c1,i,i,i,0.08,i,i,/,/,/,/,/,/,
CCN(CC)CCN1C(=O)Cn2c(C)c(C)c3cccc1c32,-8.4*,i,i,-0.26,i,i,i,i,-18%*,61%*,53%*,i,TRPC4 sel inh 2=50%*;TRPC4 spec=-17%*;HEK293 MPD ctr 2-1=i;HEK293 MPD ctr-1=-254%*
O=C(CCCSc1nc2ccccc2[nH]1)NCc1ccccc1,i,i,i,0,i,i,/,/,/,/,/,/,

# Screening data: PubChem BioAssay, Johns Hopkins Ion Channel Center
